CRFBP-R2 agonist – agonists of human CRF-binding protein/CRF-R2 receptor complex; HEK293 CRF-R2/CRF-BP, calcium dye fluorescence (FLIPR); percent of saturating CRF peptide response; activation, % at 13.2 µM; actives 0.46% (n = 350,000);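 active means activation of at least 50%, plus an integration ratio under a set limit after plate pattern correction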;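 further: plate controls were neutral control wells without compound for no effect and CRF at EC100 for full effect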
CRFBP-R2 block – CRF-BP/CRF-R2 complex antagonism. HEK293 CRF-R2/CRF-BP, CRF-induced calcium fluorescence. actives 0.59% (n = 350,000). inhibition, % at 11.8 µM. AID 588475;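 active means inhibition of the ligand-induced calcium signal above about 50% at the single tested concentration, limit read from the data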
KLK7 zymogen act – proKLK7 (human) activation, primary screen. P49862. purified proKLK7, EDANS-DABCYL substrate fluorescence; 100% is mature enzyme control, 0% vehicle. activation, % at 7 µM. actives 0.9% (n = 370,000). AID 652039;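 active means activation above the mean of all tested compounds plus 3 SD, computed per campaign excluding outliers beyond control limits, cut at about 13% in these data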
Tn7 DDE FP – disrupts Tn7 cyclic peptide binding to fibrin D-Dimer-E complex. actives 0.13% (n = 370,000). inhibition, % at 8.3 µM. FP displacement of FITC-Tn7 peptide from fibrin DD(E); 0% = median of compound wells per plate;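 active means inhibition above the mean of compounds falling within the control limits plus 3 SD of them, cut at about 14% in these data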;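 further: 0% = plate median of compound wells and 100% = 10 µM Aha-Tn7 peptide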
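Test system: human clot-derived fibrin DD(E) complex / Quantity: 2 µM final DD(E) protein / Incubation: 10 min plus 3 h, room temperature / Measured by: fluorescence polarization / Benchmarks: high control of 10 µM Aha-Tn7 peptide / Replicates: singlicate testing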
Tn6 DDE FP – inhibitors of Tn6 peptide binding to human fibrin DD(E); P02675; Fibrin DD(E) TRITC-Tn6 fluorescence polarization displacement; inhibition, % at 8.3 µM; actives 0.21% (n = 370,000); AID 720509;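 active means inhibition above a per-campaign cutoff: mean of compounds within control limits plus 3 SD, cut at about 15% in these data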;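 further: 0% = median of all compound wells on the plate and 100% = blocking peptide control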
CendR NRP1 mod – alters CendR peptide binding to human NRP-1; O14786; FAM-RPARPAR peptide binding to NRP-1, fluorescence polarization; inhibition, % at 25 µM; actives 0.85% (n = 360,000);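 active means inhibition or corrected inhibition above about 18%, plus a signal ratio from 0.5 to 1.5, limit read from the data, passing the limit was not always enough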
Target sequence (O14786 whole entry, looked up): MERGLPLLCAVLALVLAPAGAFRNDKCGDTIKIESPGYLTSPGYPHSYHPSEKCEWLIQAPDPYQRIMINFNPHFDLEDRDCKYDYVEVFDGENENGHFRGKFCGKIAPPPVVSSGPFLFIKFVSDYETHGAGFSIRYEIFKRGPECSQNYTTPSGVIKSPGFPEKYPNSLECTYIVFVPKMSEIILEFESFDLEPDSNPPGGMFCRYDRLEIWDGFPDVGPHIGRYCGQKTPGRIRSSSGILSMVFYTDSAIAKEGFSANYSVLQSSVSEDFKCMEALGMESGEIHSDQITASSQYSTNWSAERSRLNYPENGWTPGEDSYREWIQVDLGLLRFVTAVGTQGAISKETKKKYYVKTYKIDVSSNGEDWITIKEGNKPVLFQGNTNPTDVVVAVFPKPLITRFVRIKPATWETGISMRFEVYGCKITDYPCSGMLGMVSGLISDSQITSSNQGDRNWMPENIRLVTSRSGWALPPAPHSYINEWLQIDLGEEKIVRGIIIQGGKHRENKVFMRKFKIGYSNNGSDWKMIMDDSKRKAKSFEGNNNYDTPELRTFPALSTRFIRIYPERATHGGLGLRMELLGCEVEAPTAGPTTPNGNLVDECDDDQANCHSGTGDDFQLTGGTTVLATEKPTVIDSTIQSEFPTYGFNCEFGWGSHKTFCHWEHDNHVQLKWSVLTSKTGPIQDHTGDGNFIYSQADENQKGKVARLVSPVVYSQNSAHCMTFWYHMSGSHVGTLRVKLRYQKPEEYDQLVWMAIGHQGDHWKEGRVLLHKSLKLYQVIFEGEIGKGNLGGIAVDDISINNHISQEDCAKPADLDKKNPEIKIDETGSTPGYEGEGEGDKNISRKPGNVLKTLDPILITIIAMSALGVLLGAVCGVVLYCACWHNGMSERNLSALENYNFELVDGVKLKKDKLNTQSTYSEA
proKLK7 act conf – confirmation of human kallikrein-7 zymogen activators; actives 68% (n = 3,200); purified proKLK7, EDANS-DABCYL substrate fluorescence; scaled: vehicle 0, mature enzyme 100; activation, % at 7 µM; AID 686949; shares compounds with KLK7 zymogen act;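 active means activation, as change over the incubation, above the mean of all tested compounds plus 3 SD, cut at about 13% in these data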
EDANS interfere – fluorescence interference counter-screen for KLK7 activators | shares compounds with KLK7 zymogen act | EDANS-DABCYL substrate fluorescence interference, no enzyme, 4 h; solvent 0%, active enzyme control 100% | activation, % at 7 µM | actives 80% (n = 3,200) | AID 686952;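 active means activation above the all-compound mean plus 3 SD, ignoring values outside control-based bounds, cut at about 4.8% in these data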;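 further: value is the 4 h activation minus the activation read at time zero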
EDANS interf – counter-screen for kallikrein-7 activators: EDANS-DABCYL interference, dose response; actives 20% (n = 250); shares compounds with KLK7 zymogen act; EC50, µM; EDANS-DABCYL peptide fluorescence interference, no enzyme; AID 720493;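 active means compounds that raise the fluorescence signal in this interference counterscreen, with EC50 at or below 10 µM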;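 further: intact quenched peptide substrate alone read at 355 nm excitation and 520 nm emission; signal is fluorescence gain from T0 to T4 after four hours at room temperature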
The depositor's hits bear a star; x = not tested or not shown. An excerpt weighted towards active compounds, which were near 2.9% of everything screened.

SMILES	CRFBP-R2 agonist	CRFBP-R2 block	KLK7 zymogen act	Tn7 DDE FP	Tn6 DDE FP	CendR NRP1 mod	proKLK7 act conf	EDANS interfere	others
Cc1ccc(S(=O)(=O)NN2C(=O)c3ccccc3NC2(C)C)cc1	0	8	49*	-11	-1	0	50*	43*
CC(=O)Nc1nc2n(n1)C(c1ccc(F)cc1)C=C(c1ccccc1)N2 (stereo not drawn)	75*	-6	22*	7	-1	13	-23	0
Cc1cccc(-n2c(O)c(C=Nc3ccccc3O)c3ccccc3c2=O)n1	0	-3	18*	-7	-15	-35	11	9.4*
O=C(Oc1ccc2ccc(=O)oc2c1)C1CCCCC1	-3	5	107*	-5	-2	13	337*	301*
CC(C)(C)C(=O)Nc1ccc(/C=C/C(=O)c2ccco2)cc1	1	0	78*	-2	-2	-8	53*	48*
COc1cc(OCc2ccccc2)c2c(CCC(=O)O)cc(=O)oc2c1	-3	13	89*	1	6	2	59*	58*
NC(=S)NNc1ccnc2cc(Cl)ccc12	-1	4	16*	2	8	-33	20*	21*
CCOC(=O)N[C@H](C(=O)N1CCC[C@H]1C(=O)NCCc1ccccc1Cl)C1CCCCC1	x	x	0	-4	4	x	x	x
Cc1ccc(S(=O)(=O)N(C)[C@H]2C[C@H]3c4[nH]c5c(-c6ccccc6)cccc5c4CCN3C(=O)[C@H]2[C@H](C)O)cc1	x	x	-34	3	5	x	x	x
N#CC1=C(SCC(=O)c2cc3ccccc3oc2=O)NC(=O)C(C#N)C12CCCC2 (stereo not drawn)	3	-5	27*	-3	1	-45	55*	54*
O=S1(=O)c2ccc(Br)cc2OC[C@@H](Cc2ccccc2)N1Cc1cn(Cc2ccc(Cl)cc2)nn1	x	x	0	-1	2	x	x	x
COC(=O)N1C[C@H](OCc2ccccc2)[C@H]2C[C@@H]1c1ccccc1O2	x	x	0	-1	3	x	x	x
COc1ccc(/C=C/C(O)=C2/C(=O)NC3(C)CC2c2ccccc2O3)c(OC)c1OC (stereo not drawn)	0	20	15*	-1	-2	-4	15*	10*	EDANS interf=>70
CN[C@H]1C[C@H]2c3[nH]c4cccc(-c5ccc6c(c5)OCO6)c4c3CCN2C[C@H]1[C@H](C)O	x	x	-1	1	3	x	x	x
O=C(CCN1CCCC1=O)NC1CCCc2c1cnn2-c1ccc(F)cc1F (stereo not drawn)	0	2	-1	0	-2	1	x	x
O=C1/C(=N\S(=O)(=O)c2cccs2)C([n+]2ccc(CCCc3ccccc3)cc2)=C([O-])c2ccccc21	-1	-7	0	1	1	7	x	x
O=C(CCc1ccccc1)NNC(=O)c1ccc(Cl)cc1	-2	2	0	2	-3	-2	x	x
C=CCN=C1NC(c2ccc(C(F)(F)F)cc2)C(C(=O)OC)=C(C)N1C (stereo not drawn)	x	x	1	6	-2	x	x	x
CCOC(=O)NN1C(=O)c2ccccc2NC1C (stereo not drawn)	-4	15	13*	-4	-9	-8	25*	28*
CCCCNC(=O)NS(=O)(=O)c1ccc(NC(=O)CSc2nnc(-c3ccc(Cl)cc3)n2N)cc1	x	x	0	7	3	x	x	x
O=C(NC1(C(F)(F)F)C(=O)Nc2c1c(=O)[nH]c(=O)n2Cc1ccccc1)c1ccc(Cl)cc1Cl (stereo not drawn)	0	7	0	7	1	0	x	x
C[C@H](CO)N1C[C@H](C)[C@@H](CN(C)S(=O)(=O)c2ccc(F)cc2)Oc2ccc(NC(=O)Nc3ccccc3)cc2C1=O	0	-1	1	2	4	8	x	x
Cn1cccc1/C=C1/SC(=S)N(CC(=O)O)C1=O	5	11	0	1	0	-150	x	x
COC(=O)[C@]12C[C@H](CC(=O)NCc3cccs3)C(=O)N(Cc3cccc4ccccc34)C1=C[C@H](C1CCCC1)O[C@@H]2C	x	x	0	-4	-4	x	x	x
CCOC(=O)[C@@]12CCCC3=C1N(CCC3)C(=O)[C@H]2CC(=O)NCCC(C)C	x	x	0	3	-1	x	x	x
SMILES	CRFBP-R2 agonist	CRFBP-R2 block	KLK7 zymogen act	Tn7 DDE FP	Tn6 DDE FP	CendR NRP1 mod	proKLK7 act conf	EDANS interfere	others
O=C(C1COc2ccccc2O1)N1CCN(c2ccc(C(F)(F)F)cn2)CC1 (stereo not drawn)	2	3	0	-3	2	-4	x	x
COc1cc(NC(=O)c2cccs2)c(OC)cc1NC(=O)Nc1ccc(F)cc1	2	3	99*	3	4	-2	71*	117*
CC1CCN(c2ccc(C(=O)O)cc2NS(=O)(=O)c2ccc(C(C)(C)C)cc2)CC1	x	x	0	-10	-1	x	x	x
COC(=O)c1nc2n(n1)C(c1cccc(Cl)c1)C1=C(CCCC1=O)N2 (stereo not drawn)	0	4	20*	9	-2	1	14*	19*
O=C(O)COc1c(-c2ccccc2)oc2ccccc2c1=O	-3	9	1	1	0	1	x	x
Cc1cc(=O)oc2cc(OC(=O)c3nn(C(C)C)c(=O)c4ccccc34)ccc12	-1	-7	46*	-5	3	-5	70*	79*
COc1ccc2[nH]c3c(=O)n(CCN4CCOCC4)cnc3c2c1	-1	-13	8	2	-3	-4	x	x
CC(=O)N1CCc2c1cccc2S(=O)(=O)NC(CC(C)C)C(=O)Nc1ccccc1C (stereo not drawn)	x	x	0	4	-4	x	x	x
COc1cccc(-c2cc(=O)c3cc(NC(C)=O)ccc3[nH]2)c1	1	3	25*	0	-3	9	32*	32*
CC(=O)N1CCC2(CC1)CC(=O)c1cc(OCC(=O)NCc3ccc(C)cc3)ccc1O2	1	21	35*	1	6	2	26*	46*
Cc1ccccc1NC(=O)COC(=O)CCc1ccccc1	-3	8	0	-2	-3	-10	x	x
O=c1c2cc(N3CCOCC3)ccc2[nH]c(=S)n1CCCN1CCCC1	1	14	114*	1	-2	-14	25*	27*
N#CC1C(=O)Nc2cccnc21 (stereo not drawn)	-2	2	37*	2	8	-2	34*	33*
Cc1ccc(C=Nc2ccccc2C(N)=O)cc1	-1	0	19*	-2	5	4	40*	31*	EDANS interf=>70
CC(C)n1nc(C(=O)Oc2ccc(Cl)cc2)c2ccccc2c1=O	-2	-67	0	7	-7	3	x	x

Screening data: PubChem, several laboratories
